These results are taken from ChEMBL document CHEMBL5104204, “Synthesis and in vitro anticancer evaluation of novel flavonoid-based amide derivatives as regulators of the PI3K/AKT signal pathway for TNBC treatment” (RSC Med Chem, 2022).

Experiment [1] concerns MDA-MB-231. Briefly: Induction of apoptosis in human MDA-MB-231 cells assessed as early apoptotic cells at 7.04 uM incubated for 48 hrs AnnexinV/ propidium iodide staining based flow cytometry (Rvb= 0.3%). The experiment is classed as functional. (In general: A flow cytometer gives signals particle by particle.)
Experiment [2] has as its system MDA-MB-231. Briefly: Inhibition of PI3K/AKT signalling pathway in human MDA-MB-231 cells assessed as decrease in phosphorylated AKT level at 1 to 10 uM incubated for 48 hrs by western blot analysis. The experiment is classed as cell-based. The following applies: dose 1-10 µM, DDE = dose-dependent effect. The method in brief:
(§1)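 MDA-MB-231 treated at 1, 5 and 10 μM at 37 °C, then lysed in RIPA/PMSF for 30 min at 0 °C and cleared at 14 000 × g, 4 °C. Protein quantified by BCA; 40 μg resolved by SDS-PAGE and transferred to PVDF. Blocked in 5% skim milk, primary antibody overnight at 4 °C, secondary 2 h at room temperature, chemiluminescent imaging.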
On the technique in general: In western blotting, separated proteins are transferred to a membrane and probed.

The subject of experiment [3] is MDA-MB-231. Briefly: Inhibition of colony formation in human MDA-MB-231 cells assessed as decrease in number of colony forming cells at 0.44 to 3.52 incubated for 48 hrs by crystal violet staining based assay. The experiment is classed as functional, cell-based. The following applies: DDE = dose-dependent effect. The method, boiled down:
(§2)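 Colony formation, MDA-MB-231: 800 cells/well, three replicate wells per group, grown 5–7 days at 37 °C, 5% CO2 until 30–50-cell clusters formed. Drug then added for 24, 48 or 72 h. Washed with cold PBS, fixed in 4% paraformaldehyde 30 min, stained with 0.5% crystal violet, imaged, colonies counted; n = 3.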

Experiment [4] relates to MDA-MB-231. Nature of the experiment: Induction of apoptosis in human MDA-MB-231 cells assessed as early apoptotic cells at 1.76 uM incubated for 48 hrs AnnexinV/ propidium iodide staining based flow cytometry (Rvb= 0.3%). The experiment is classed as functional.
For another experiment, the system named is MCF7. Briefly: Antitumor activity against human MCF7 cells assessed as inhibit cell proliferation incubated for 72 hrs by CCK-8 assay. Type of experiment: functional, cell-based. As to conditions: MCF7, 72 h. The method in brief: (§3)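 CCK8 viability readout. Culture media: HCC1937, A549, HeLa and GTL-16 in RPMI 1640; MDA-MB-231, MCF-7 and HepG2 in high-glucose DMEM; all with 10% FBS and penicillin/streptomycin, 37 °C, 5% CO2. 4×10^3–6×10^3 cells/well, 24 h, then compounds in serum-free medium, 72 h at 37 °C. 10% CCK8, 2 h, OD 450/630 nm. Five wells per group; IC50 from inhibition rate; three independent experiments, mean ± SD.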

Experiment [5] concerns MDA-MB-231. Briefly: Induction of apoptosis in human MDA-MB-231 cells assessed as necrotic cells at 2.2 uM incubated for 48 hrs AnnexinV/ propidium iodide staining based flow cytometry (Rvb= 0.54%). Type of experiment: functional.
Experiment [6] relates to MDA-MB-231. Nature of the experiment: Induction of apoptosis in human MDA-MB-231 cells assessed as downregulation of Bcl-2 expression at 1 to 10 uM incubated for 48 hrs by western blot analysis. Type of experiment: functional, cell-based. As to conditions: dose 1-10 µM, DDE = dose-dependent effect. The method in brief: as §1
Experiment [7] concerns MDA-MB-231. Briefly: Inhibition of colony formation in human MDA-MB-231 cells assessed as decrease in size of colony forming cells at 0.44 to 3.52 uM incubated for 48 hrs by crystal violet staining based assay. The experiment is classed as functional, cell-based. The following applies: dose 0.44-3.52 µM, DDE = dose-dependent effect. The method, boiled down:
as §2

The subject of experiment [8] is MDA-MB-231. Nature of the experiment: Induction of apoptosis in human MDA-MB-231 cells assessed as necrotic cells at 0.88 uM incubated for 48 hrs AnnexinV/ propidium iodide staining based flow cytometry (Rvb= 0.54%). Type of experiment: functional.
Another experiment deals with HeLa. Briefly: Antitumor activity against human HeLa cells assessed as inhibit cell proliferation incubated for 72 hrs by CCK-8 assay. Type of experiment: functional, cell-based. The method in brief:
as §3
(In general: Tetrazolium dyes change colour on reduction, which living cells bring about.)

Experiment [9] concerns MDA-MB-231. Nature of the experiment: Induction of apoptosis in human MDA-MB-231 cells assessed as early apoptotic cells at 3.52 uM incubated for 48 hrs AnnexinV/ propidium iodide staining based flow cytometry (Rvb= 0.3%). The experiment is classed as functional.
In experiment [10] the test system is MDA-MB-231. Briefly: Induction of cell cycle arrest in human MDA-MB-231 cells assessed as increase in accumulation at G0/G1 phase at 0.88 to 3.52 uM incubated for 48 hrs by flow cytometry. The experiment is classed as functional, cell-based. The following applies: dose 0.88-3.52 µM, DDE = dose-dependent effect. The method, boiled down:
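Cell cycle of MDA-MB-231 after 48 h exposure: trypsinised and washed in PBS, about 1×10^6 cells/mL. Fixed overnight in pre-cooled 70% ethanol at 4 °C, then resuspended in PBS and filtered through 200-mesh nylon. Flow cytometry with 488 nm excitation gave G0/G1, S and G2/M percentages; n = 3, mean ± SD.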

Experiment [11] deals with MDA-MB-231. Briefly: Induction of apoptosis in human MDA-MB-231 cells assessed as necrotic cells at 1.76 uM incubated for 48 hrs AnnexinV/ propidium iodide staining based flow cytometry (Rvb= 0.54%). The experiment is classed as functional.
Experiment [12] concerns MDA-MB-231. Briefly: Induction of apoptosis in human MDA-MB-231 cells assessed as half-moon, loop and ellipse shaped fragment formation at 0.88 to 3.52 uM incubated for 48 hrs by Hoechst 33258 staining based fluorescence microscopic analysis. The experiment is classed as functional, cell-based. The following applies: dose 0.88-3.52 µM, DDE = dose-dependent effect. The method, boiled down:
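MDA-MB-231 seeded at 2×10^5–3×10^5 per well and incubated overnight (37 °C, 5% CO2). Exposed to compound for 48 h. Fixed in methanol 30 min, then stained with Hoechst 33258 for 30 min at room temperature in the dark. Nuclear morphology scored by fluorescence microscopy; n = 3, mean ± SD.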

In experiment [13] the test system is MDA-MB-231. Nature of the experiment: Induction of apoptosis in human MDA-MB-231 cells assessed as late apoptotic cells at 1.76 uM incubated for 48 hrs AnnexinV/ propidium iodide staining based flow cytometry (Rvb= 0.40%). The experiment is classed as functional.
The subject of experiment [14] is MDA-MB-231. Briefly: Induction of apoptosis in human MDA-MB-231 cells assessed as late apoptotic cells at 7.04 uM incubated for 48 hrs AnnexinV/ propidium iodide staining based flow cytometry (Rvb= 0.40%). Type of experiment: functional.
The subject of experiment [15] is MDA-MB-231. Nature of the experiment: Induction of apoptosis in human MDA-MB-231 cells assessed as viable cells at 0.88 uM incubated for 48 hrs AnnexinV/ propidium iodide staining based flow cytometry (Rvb= 99.02%). The experiment is classed as functional. As to conditions: read-out: Activity.
In a further experiment the test system is HepG2. Briefly: Antitumor activity against human HepG2 cells assessed as inhibit cell proliferation incubated for 72 hrs by CCK-8 assay. The experiment is classed as functional, cell-based. As to conditions: HepG2, 72 h. The method, boiled down: as §3
The subject of experiment [16] is MDA-MB-231. Nature of the experiment: Antitumor activity against human MDA-MB-231 cells assessed as inhibit cell proliferation incubated for 72 hrs by CCK-8 assay. The following applies: MDA-MB-231, 72 h. The experiment is classed as functional, cell-based. The method in brief: as §3
For experiment [17], the system named is MDA-MB-231. Nature of the experiment: Inhibition of cell invasion in human MDA-MB-231 cells assessed as decrease in number of cells crossing microporous membrane at 0.88 to 3.52 uM incubated for 48 hrs by crystal violet staining based transwell invasion assay. The experiment is classed as functional. The following applies: dose 0.88-3.52 µM, DDE = dose-dependent effect. The method in brief:
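Transwell invasion, MDA-MB-231. Cells in serum-free medium in the upper chamber with compound; complete medium below. 48 h at 37 °C. Methanol fixation 2 h, non-invaded cells swabbed off, 0.5% crystal violet 30 min. Invaded cells photographed and counted; n = 3, mean ± SD.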

Turning to `O=C(Nc1cccc(-c2oc3cc(-c4ccc(F)cc4)ccc3c(=O)c2O)c1)c1ccc(Cl)nc1`, the Activity with MDA-MB-231 [1] was 23.85%; in the experiment on MDA-MB-231 [4] it was 3.88%; in the experiment on MDA-MB-231 [5], 1.53%; in the experiment on MDA-MB-231 [6], “Dde”; in the experiment on MDA-MB-231 [8] it was 0.63%; with MDA-MB-231 [9] it was 15.04%. The Activity entry in the experiment on MDA-MB-231 [10] was “Dde”; in the experiment with MDA-MB-231 [11] it was 0.86%; in the experiment on MDA-MB-231 [12], “Dde”; in the experiment on MDA-MB-231 [13], 49.45%; in the experiment on MDA-MB-231 [14], 68.54%. Besides, the inhibition result in the experiment on MDA-MB-231 [2], in the experiment on MDA-MB-231 [3], in the experiment on MDA-MB-231 [7] and in the experiment with MDA-MB-231 [17] was “Dde” throughout. The concentration for half-maximal inhibition (IC50) worked out at 2.89 µM in the experiment with MCF7, 4.08 µM with HeLa, 4.61 µM with HepG2 and 1.76 µM with MDA-MB-231 [16]. Besides, the viability at 0.88 µM with MDA-MB-231 [15] turned out to be 74.3%.

Broadly, the IC50 is the concentration at which inhibition is half-maximal.
